What was measured:
[1] = tested on: Trypanosoma brucei brucei; assay: Antitrypanosomal activity against Trypanosoma brucei brucei Lister 427 bloodstream forms incubated for 72 hrs by resazurin based assay; type: functional, organism-based; conditions: for IC50: Lister 427, 72 h; for IC90: Lister 427, time 72 hrs
Summary of the method: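 T. brucei was screened first at 10 μM, with pentamidine as the reference and internal control. IC50 was determined when growth inhibition was above 50%, reported with a 95% confidence interval for the mean curve of the independent assays.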

[2] = Selectivity index, ratio of CC50 for human THP1 cells to IC50 for antitrypanosomal activity against Trypanosoma brucei brucei Lister 427 bloodstream forms; type: toxicity; conditions: read-out: Ratio CC50/IC50
Summary of the method: (§1)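 Selectivity index was calculated as THP1 CC50 divided by parasite IC50.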

[3] = Cytotoxicity in human THP-1 cells assessed as reduction in cell viability incubated for 48 hrs hrs by MTT assay; type: toxicity, cell-based
[4] = Selectivity index, ratio of CC50 for human THP1 cells to IC50 for Antileishmanial activity against luciferase-expressing Leishmania infantum (MHOM/MA/67/ITMAP-263) axenic amastigotes incubated for 72 hrs by resazurin based assay relative to control; type: toxicity; conditions: in the assay text read “promastigotes” for “axenic amastigotes”, read-out: Ratio CC50/IC50; summary of the method: as §1
[5] = tested on: Leishmania infantum; assay: Antileishmanial activity against luciferase-expressing Leishmania infantum (MHOM/MA/67/ITMAP-263) axenic amastigotes incubated for 72 hrs by resazurin based assay relative to control; type: functional, organism-based; conditions: MHOM/MA/67/ITMAP-263, 72 h, in the assay text read “promastigotes” for “axenic amastigotes”

Row | IC50 [1] [µM] | IC90 [1] [µM] | Structure (SMILES) | selectivity ratio [2] | CC50 at 48 h [3] [µM] | selectivity ratio at 72 h [4] | IC50 [5] [µM]
1 | 2.29 | 5.67 | OCCCOc1cccc(Nc2ncnc3c(N/N=C/c4ccc(O)c(O)c4)ncnc23)c1 | 4 | 25 | – | –
2 | 9.89 | 24.1 | NNc1ncnc2c(Nc3cccc(OCCCO)c3)ncnc12 | > 10 | > 100 | – | –
3 | 3.88 | 8.36 | Oc1cc(/C=N/Nc2ncnc3c(Nc4cccc(OCc5ccncc5)c4)ncnc23)cc(O)c1O | > 26 | > 100 | – | –
4 | 12.4 | 255 | COc1cc(/C=N/Nc2ncnc3c(Nc4ccc(OCCCO)cc4)ncnc23)cc(OC)c1O | 4 | 50 | – | –
5 | 3.26 | 14.5 | OCCCOc1cccc(Nc2ncnc3c(N/N=C/c4cc(O)c(O)c(O)c4)ncnc23)c1 | 15 | 50 | – | –
6 | 3.41 | 37.2 | COc1cc(/C=N/Nc2ncnc3c(Nc4cccc(OCc5ccncc5)c4)ncnc23)cc(OC)c1O | > 29 | > 100 | – | –
7 | 0.94 | 1.24 | NNc1ncnc2c(Nc3cccc(OCc4ccncc4)c3)ncnc12 | > 107 | > 100 | > 32 | 3.13
8 | 1.9 | 2.07 | OCCCOc1ccc(Nc2ncnc3c(N/N=C/c4ccc(O)c(O)c4)ncnc23)cc1 | 5 | 25 | – | –

The remaining lines, values behind:

Row | Structure (SMILES) | IC50 [1] [µM] | IC90 [1] [µM] | selectivity ratio [2] | CC50 at 48 h [3] [µM] | selectivity ratio at 72 h [4] | IC50 [5] [µM]
9 | OCCCOc1cccc(Nc2ncnc3c(N/N=C/c4ccc(O)cc4)ncnc23)c1 | 6.18 | 21.2 | 8 | 50 | – | –
10 | COc1cc(/C=N/Nc2ncnc3c(Nc4cccc(OCCCO)c4)ncnc23)cc(OC)c1OC | 6.12 | 17.6 | 8 | 50 | – | –
11 | COc1cc(/C=N/Nc2ncnc3c(Nc4ccc(OCCCO)cc4)ncnc23)ccc1O | 3.76 | 9.22 | 14 | 50 | – | –
12 | Oc1ccc(/C=N/Nc2ncnc3c(Nc4cccc(OCc5ccncc5)c4)ncnc23)cc1O | 1.73 | 1.75 | > 58 | > 100 | – | –
13 | OCCCOc1ccc(Nc2ncnc3c(N/N=C/c4ccc(O)cc4)ncnc23)cc1 | 12.9 | 88.3 | 3 | 50 | – | –
14 | COc1ccc(/C=N/Nc2ncnc3c(Nc4cccc(OCCCO)c4)ncnc23)cc1OC | 2.72 | 8.17 | > 37 | > 100 | – | –
15 | OCCCOc1ccc(Nc2ncnc3c(N/N=C/c4cc(O)c(O)c(O)c4)ncnc23)cc1 | 6.95 | 20.5 | > 14 | > 100 | – | –
16 | NNc1ncnc2c(Nc3ccc(OCCCO)cc3)ncnc12 | 3.03 | 35.8 | > 33 | > 100 | – | –
17 | COc1ccc(/C=N/Nc2ncnc3c(Nc4ccc(OCCCO)cc4)ncnc23)cc1O | 2.6 | 8.73 | 19 | 50 | – | –
18 | COc1cc(/C=N/Nc2ncnc3c(Nc4ccc(OCCCO)cc4)ncnc23)cc(OC)c1OC | 3.32 | 37.7 | > 30 | > 100 | – | –
19 | COc1ccc(/C=N/Nc2ncnc3c(Nc4ccc(OCCCO)cc4)ncnc23)cc1OC | 8.59 | 25.5 | 6 | 50 | – | –
20 | COc1ccc(/C=N/Nc2ncnc3c(Nc4cccc(OCCCO)c4)ncnc23)cc1O | 6.57 | 18.7 | 8 | 50 | – | –
21 | COc1cc(/C=N/Nc2ncnc3c(Nc4cccc(OCCCO)c4)ncnc23)ccc1O | 13.4 | 44.9 | 1 | 25 | – | –
22 | COc1cc(/C=N/Nc2ncnc3c(Nc4cccc(OCCCO)c4)ncnc23)cc(OC)c1O | 6.06 | 18.1 | 4 | 50 | – | –
23 | CCCCCCCCCCCCCCCCOP(=O)([O-])OCC[N+](C)(C)C [MILTEFOSINE] | – | – | – | 30.9 | 1.3 | 2.21
24 | N=C(N)c1ccc(OCCCCCOc2ccc(C(=N)N)cc2)cc1 [PENTAMIDINE] | 0.00405 | – | 12800 | 51.8 | – | –
